This sample holds only a part of the variants without activity.
B1: tRNA (parent)
chain: GUUCCGUUGGCGUAAUGGUAACGCGUCUCCCUCCUAAGGAGAAGACUGCGGGUUCGAGUCCCGUACGGAACG

Variants of: B1
Experiment: yeast fitness relative to wild type (ratio to wild type); higher = fitter; tRNA-Arg(CCU), competitive growth, 37 C, YPD
Method in brief: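 Variants of the tRNA-Arg(CCU) gene were chemically synthesised with a 3% per-site mutation rate across 69 sites and placed at the native genomic locus in Saccharomyces cerevisiae. Six parallel replicates of the pooled strains were competed in YPD at 37°C for 24 hours, and gene amplicons from the start and end populations were read by 100-nucleotide paired-end sequencing. Darwinian fitness relative to wild type was derived from changes in genotype frequencies. Genotypes required ≥ 100 starting reads, and estimates < 0.5 were set to 0.5.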

Variant	yeast fitness
GUUCUGUUGGCGUAAUGGUAACGCGUCUCCCUCCUAACCGGAAAAGUGCGGAUUCGAGGCCCGUACGGAACG [C5U G38C G39C A40G G44A C46G G52A U59G]	≤ 0.5
GUUCUGUUGGCGUAAUGGUAACGCGUCUCCCUCCUAAGAAGAAGACUGCGGGUUCGAGUCCCGUACGGCACG [C5U G39A A69C]	0.647
GUUCUGUUGGCGUAAUGGUAACGCAUCUCCCUCCUAAGGAGAAGACUGCGGGUUCGAGUCCCGUACGGCACG [C5U G25A A69C]	0.728
GUUCUGUUGGCGUAAUGGUAACACGUCUCCCUCCUAAGGAGAAGACUGCGGGUUCGAGUCCGGUACGGAACG [C5U G23A C62G]	0.538
GUUCUGUUGGCGUAAUCCUAACGCGUCUCCCUCCUAAGGAGAAGACUGCGGGUUCGAGUGGCGUACGGAACG [C5U G17C G18C C60G C61G]	≤ 0.5
GUUCUGUUGGCGUAAUGGUAACGCGUCUCCCUCCUAAGGAAAAGACUGUGGGUUCGAGUCCCGUGUGGAACG [C5U G41A C49U A65G C66U]	≤ 0.5
GUUCUGUUGGCGUAAUGGUAACGCGUCUCCCUCCUAAGGAGAAGACUGCGCGUUCCAGUCCCGUACGGUACG [C5U G51C G56C A69U]	≤ 0.5
GUUCUGUUGGCGUAAUCGUAACGGGUCUCCCUCCUAACGAGAAGACUGCGGGUCCGAGUCCCGUACGGAACG [C5U G17C C24G G38C U54C]	≤ 0.5
GUUCUGUUGGCGUAAUGCUAACGCGUCUCCCUCCUAAGGAGAAGACUGCGGGUUCGAGUCCCGUUCGGAACG [C5U G18C A65U]	0.601
GUUCUGUUGGCGUAAUGGUAACGCGUCUCCCUCCUAAGAAGAAGACUGCGGGUUUGAGUCCCGUACGGAACG [C5U G39A C55U]	0.614
GUUCUGUUGGCGUAAUGGUAACGCGUCUCCCUCCUAAGGAGAAGACUGCGCGUUCCAGUCCCGUACGGAACG [C5U G51C G56C]	≤ 0.5
GUUCUGUUGGCGUAAUGGUAACGCCUCUCCCUCCUAAGGAGUAGACUGCGGGUUCGAGUCCGGUACGGAACG [C5U G25C A42U C62G]	≤ 0.5
GUUCUGUUGGCGUAAUGGUAACACGUCUCCCUCCUAAGGAGAAGACUGCGGGUUCGAGUCCCGUACGGAACG [C5U G23A]	0.742
GUUCUGUUGGCGUAAUGGUAACCCGUCUCCCUCCUAAGGAGAAGACUGCGGGUUCGAGUCCCGUACGGAACG [C5U G23C]	0.644
GUUCUGUUGGCGUAAUGGUAACGCGUCUCCCUCCUAAGGAGAAGACUGCCCGUUCCAGUCCCGUACGGUACG [C5U G50C G51C G56C A69U]	≤ 0.5
GUUCUGUUGGCGUAAUCGUAACGCGUCUCCCUCCUAAGGAGACGACUGGGGGUUCGAGUCCCGUACGGAACG [C5U G17C A43C C49G]	≤ 0.5
GUUCUGUUGGCGUAAUGGUAACGCGUCUCCCUCCUAAGAAGAAGACUGCGGGUUCGCGUCCCGUACGGAACG [C5U G39A A57C]	0.656
GUUCUGUUGGCGUAAUGGUAACGCCUGUCCCUCCUAAGGAGAAGACUGCGGGUUCGAGUCCCGUACGGAACG [C5U G25C C27G]	≤ 0.5
GUUCUGUUGGCGUAAUGGUAACGCGUCUCCCUCCUAAGGAGAACACUGCGGGUUCGAGUCCCGUACGGAACG [C5U G44C]	1.01

Variant	yeast fitness
GUUCUGUUGGCGUAAUGGUAACGCGUCUCCCUCCUAAGGAGAACACUGCGGGUCCGAGUCCCGUACGGAACG [C5U G44C U54C]	0.637
GUUCUGUUGGCGUAAUGGUAACGCGUCUCCCUCCUAAGAAGAAGACUGCGUGUUCGACUCCCGUACGGAACG [C5U G39A G51U G58C]	≤ 0.5
GUUCUGUUGGCGUAAUGGUAACGCGUCUCCCUCCUAAGGAACAGACUGCCGGUUCGAGUCCCGUACGGAGCG [C5U G41A A42C G50C A70G]	0.535
GUUCUGUUGGCGUAAUGGUAACGCGUCUCCCUCCUAACGAGCAGACUGCGGGUUCGAGUCCCAUACGGAACG [C5U G38C A42C G63A]	≤ 0.5
GUUCUGUUGGCGUAAUGCUAACGCGUCUCCCUCCUAAGGAGAAGACUGCGGGUUCGAGUCUCGUACGGAACG [C5U G18C C61U]	0.565
GUUCUGUUGGCGUAAUGGUAACGCGUCUCCCUCCUAAGGAGAAGACUGCGAGUUCGAGUCCCGUACGGAACG [C5U G51A]	0.798
GUUCUGUUGGCGUAAUGGUAACGCGUCUCCCUCCUAAGGAGAAGACUCCGGGUUCGAGUCCCGUACGGAACG [C5U G48C]	0.853
GUUCUGUUGGCGUAAUGGUAACGCGUCUCCCUCCUAAGGAGAAGACUGCGAGUUCGAGUCCCGUCCGGAACG [C5U G51A A65C]	≤ 0.5
GUUCUGUUGGCGUAAUGGUAACACGUCUCCCUCCAAAGGAGAAGACUGCGGGUUCGAGUCCCGUACGGAACG [C5U G23A U35A]	≤ 0.5
GUUCUGUUGGCGUAAUGCUAAAGCGUCUCCCUCCUAAGGAGAAGACUGCGGGUACGAGUCCCGUGCGGAACG [C5U G18C C22A U54A A65G]	≤ 0.5
GUUCUGUUGGCGUAAUCGUAACGCGUCUCCCUCCUAAGGAGAAGACUGCGGAUUCGAGUCCCGUACGGAACG [C5U G17C G52A]	0.61
GUUCUGUUGGCGUAAUGGUAACGCGUCUCCCUCCUAAGGAGAACACCGCGGGUUCGAGUCCCGUACGGAACG [C5U G44C U47C]	0.807
GUUCUGUUGGCGUAAUGGUAACACGUCUCCCUCCUGAGGAGAAGACUGCGGGUUCGAGUCCCGUACGGAACG [C5U G23A A36G]	0.618
GUUCUGUUGGCGUAAUGGUAACGCAUCUCCCUCCUAAGGCGAAGACUGCGGGUUCGAGUCCCGUACGGAACG [C5U G25A A40C]	≤ 0.5
GUUCUGUUGGCGUAAUGGUAACGCGUCUCCCUCCUAAGGAAAAGAACGCGGGUUCGAGUCCCGUACGGAACG [C5U G41A C46A U47C]	0.568
GUUCUGUUGGCGUAAUGGUAACGCGUCUCCCUCCUAAGGAAAAGACUGCGGGUUCGAGUCCCGUACGGACCG [C5U G41A A70C]	0.695
GUUCUGUUGGCGUAAUUGUAACGCGUCUCCCUCCUAAGGAGAAGACUGCGGGUUCGAGUCCCGUACGGAUCG [C5U G17U A70U]	≤ 0.5
GUUCUGUUGGCGUAAUGGUAACGCAUCUCCCUCCUAAGGAGAAGACUGCGCGUUCCAGUCCCGUACGGUACG [C5U G25A G51C G56C A69U]	≤ 0.5

— the RNAGym collection of RNA variant scans (doi:10.1126/science.aae0568)
